In paper PMC8965017 (International Journal of Nanomedicine, 2022):

Assays:
[1] = system: MDA-MB-231 cells; assay: Cell uptake of C6-labelled micelles; format: cell-based, human; conditions: MDA-MB-231, 1 h and 4 h
Outline: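 Coumarin 6 was loaded into the polymer micelles by film dispersion. MDA-MB-231 cells were seeded overnight at 1×10^4 cells/well and given free C6 or C6-micelles; one group was pretreated with HA (10 mg/mL) for 0.5 h to block the receptor. After 1 h or 4 h at 37°C, cells were PBS-washed three times, paraformaldehyde-fixed for 10 min, DAPI-stained for 10 min at room temperature and viewed by fluorescence microscopy.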

[2] = system: MDA-MB-231 tumor-bearing mice; assay: In vivo antitumor efficacy; parameters: species or system BALB/c nude mice; conditions: 5 mg/kg once every 3 days, 6 times, day 18
Outline: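 Female BALB/c nude mice aged 4–5 weeks carried subcutaneous MDA-MB-231 tumours. At about 100 mm3 they were randomised into 5 groups (n = 6): PBS, single drugs, combination or nanoparticles. From day 0, intravenous doses of 5 mg/kg were given every 3 days, 6 times in total. Tumour length and width were measured by caliper before each dose to calculate volume, and tumours were excised after the last dose.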

[3] = system: MDA-MB-231 cells; assay: In vitro cytotoxicity, MTT assay; format: cell-based, human; conditions: 5-100 μM, 24 and 48 h
Outline: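 MDA-MB-231 cells were seeded at 1×10^4 cells/well for 24 h. Medium was then replaced with single drugs, their combination or the nanoparticle formulation at 5, 10, 20, 50, 75 and 100 μM. After 24 or 48 h, MTT was added for 4 h and absorbance was read at 490 nm. Survival was calculated from blank, treated and control OD; mean ± SD, n = 3.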

[4] = system: MDA-MB-231 cells; assay: Calcein-AM/PI staining; format: cell-based, human; conditions: DAS concentration 10 µM, 24 h
Outline: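 MDA-MB-231 cells (RPMI-1640, 10% FBS, 1% penicillin-streptomycin; 37°C, 5% CO2) were seeded at 1×10^4 cells/well and grown overnight. They were then exposed for 24 h to free drugs, their combination or the nanoparticle formulation at a DAS concentration of 10 µM. Cells were stained with calcein-AM/PI at 37°C for 30 min and imaged by fluorescence microscopy.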

[5] = In vivo safety; parameters: species or system BALB/c nude mice; conditions: after treatment
Outline: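 At the end of treatment, blood from the MDA-MB-231 xenograft-bearing nude mice was assayed for serum AST, ALT, AKP, BUN and creatinine. Major organs (heart, liver, spleen, lung, kidney) were taken for HE staining. Mean ± SD, n = 3.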

CCN(CC)c1ccc2cc(-c3nc4ccccc4s3)c(=O)oc2c1 [C6, coumarin 6]
cellular uptake (green fluorescence of C6) [1]: weak green fluorescence

Cc1nc(Nc2ncc(C(=O)Nc3c(C)cccc3Cl)s2)cc(N2CCN(CCO)CC2)n1 [DAS, Dasatinib]
tumor growth inhibition rate (TGI) [2]: 49.83%

O=C(c1cc(Cc2n[nH]c(=O)c3ccccc23)ccc1F)N1CCN(C(=O)C2CC2)CC1 [OLA, Olaparib]
toxicity to MDA-MB-231 cells (MTT) [3]: low toxicity
live/dead fluorescence (green living, red dead) [4]: no obvious red appearance
serum indicators of liver and renal function (AST, ALT, BUN, CRE) vs normal mice [5]: significantly increased
